FLuc inh counter: Photinus pyralis luciferase inhibition counter-screen | P08659 | ATPLite firefly luciferase biochemical luminescence, 10 min | inhibition, % at 10 µM | 1.5% of 200,000 active;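 active = inhibition above about 50% when tested at 10 µM, limit read from the data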
Target sequence (P08659 whole entry, looked up): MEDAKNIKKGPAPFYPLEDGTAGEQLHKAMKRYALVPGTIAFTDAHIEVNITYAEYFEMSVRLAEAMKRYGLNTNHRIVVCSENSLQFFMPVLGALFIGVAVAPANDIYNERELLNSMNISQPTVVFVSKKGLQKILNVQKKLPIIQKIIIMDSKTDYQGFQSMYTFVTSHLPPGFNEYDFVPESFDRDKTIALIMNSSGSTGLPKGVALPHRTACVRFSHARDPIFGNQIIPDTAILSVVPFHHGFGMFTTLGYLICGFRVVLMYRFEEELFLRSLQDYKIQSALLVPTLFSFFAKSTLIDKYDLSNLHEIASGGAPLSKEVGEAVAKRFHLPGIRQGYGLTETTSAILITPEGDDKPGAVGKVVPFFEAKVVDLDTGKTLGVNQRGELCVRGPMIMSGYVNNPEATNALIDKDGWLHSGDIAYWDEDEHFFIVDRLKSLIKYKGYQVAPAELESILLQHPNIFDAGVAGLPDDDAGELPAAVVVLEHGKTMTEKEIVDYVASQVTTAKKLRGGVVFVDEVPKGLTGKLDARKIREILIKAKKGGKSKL
STAT1 activator: STAT1 signaling activation; 2.6% of 200,000 active; activation (% of control), % at 5.5 µM; NIH 3T3 STAT1-luciferase reporter, IFN-gamma, luminescence; 100% = IFN-gamma alone, no compound;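 active = activation above the screen-wide mean activation plus 3 SD, cut at about 130% in these data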
FLuc act counter: firefly luciferase counter-screen for stimulation assays; P08659; ATPlite luciferase biochemical, luminescence, 10 min; 0 = ATP-free wells, 1 = DMSO control; activation factor at 10 µM; 200,000 tested, under 10 active;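 active = luciferase activation factor, scaled between plate controls, of at least 2 with compound at 10 µM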
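Assay system: Luciferase/luciferin detection reagent, cell-free biochemical luciferase assay / Read-out: luciferase activation / Benchmarks: No-ATP low control, compound-free enzyme-plus-ATP high control / Medium: PBS buffer for ATP / Detection: luminescence measurement of luciferase light output / Schedule: 10 min at ambient temperature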
NF-kB neuron act: raises NF-kB expression in human neuronal cells; NF-kB reporter expression; stronger effect = higher value; fold change at 12.5 µM; 1.6% of 190,000 active; AID 1239; in the data active = fold change above about 3.3
Pf gametocyte: kills late stage P. falciparum gametocytes; P. falciparum stage V gametocytes, ATP luminescence, 24 h; inhibition, % at 10.9 µM; 0.065% of 150,000 active; AID 743093;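 active = inhibition above the mean plus 3 SD of compounds within the control limits, set per campaign, cut at about 38% in these data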
APP 5'UTR act: APP 5'UTR luciferase reporter activation; SH-SY5Y APP 5'UTR luciferase reporter, luminescence; zero percent = DMSO vehicle wells; 1% of 190,000 active; activation, % at 2 µM;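 active = activation above a set limit, based on mean plus 3 SD of controls, cut at about 140% in these data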
A number is an active result; i = inactive; nt = not tested or not shown. The list is not random: actives were taken first. Their share in the collection is about 3.5%.

SMILES	FLuc inh counter	STAT1 activator	FLuc act counter	NF-kB neuron act	Pf gametocyte	APP 5'UTR act
COc1ccc(/C=C/C(=O)c2ccc(O)cc2)cc1	75	i	i	i	nt	i
COc1ccc(-c2cc(COc3ccccc3)on2)cc1	i	140	i	i	i	i
COc1ccc(-c2cc(C(=O)N3CCN(c4ccccc4)CC3)c3ccccc3n2)cc1	64	i	i	i	i	i
CCOc1ccc(NC(N)=O)cc1	i	i	i	i	i	i
C#CCOCCOCCOCCNc1nc(N2CCN(C(=O)Cn3cc(CC(C)O)nn3)CC2)nc(N2CCN(C(=O)[C@H](C)n3cc(CCC(=O)O)nn3)CC2)n1 (some centres undefined)	nt	nt	nt	nt	i	nt
CN(C)/C=C/C(=O)c1cnc(-c2ccccc2Cl)s1	i	139	i	3.5	i	i
O=C(COc1ccc(Nc2ccccc2)cc1)OCC(=O)N1CCCCC1	nt	nt	nt	nt	i	nt
CCCOc1cccc(/C=N/NC(=O)c2csc(C)c2C)c1	i	i	i	i	nt	i
Cc1ccc(Nc2nnc(SCC(=O)Nc3cccnc3Cl)s2)cc1C	63	i	i	i	i	i
Cc1ccccc1/C=C/c1nc2ccccc2c(=O)[nH]1	nt	nt	nt	nt	i	nt
Cc1ccc(NC(=O)c2ccc(Cl)nc2)cc1	i	131	i	i	i	i
Cc1cc(C(=O)Nc2nc3c(s2)CCCC3)no1	i	139	i	5.1	i	152
Cn1c(=O)c2cc(S(=O)(=O)NC(C(=O)NCc3ccccn3)c3ccccc3)ccc2n(C)c1=O (centres undefined)	i	i	i	i	nt	i
CCN(C(=O)COC(=O)/C=C/c1c(C)nn(-c2ccccc2)c1C)C1CCS(=O)(=O)C1 (centres undefined)	nt	nt	nt	nt	i	nt
Fc1ccc(-n2nnc(-c3nccs3)n2)cc1	76	i	i	4.7	i	148
CC(=C/c1ccccc1)/C=N/NC(=O)c1ccc2nc[nH]c2c1	82	i	i	i	nt	i
Fc1cccc(Cl)c1Cn1nnc(-c2ccc3c(c2)OCO3)n1	i	i	i	3.6	i	i
COC(=O)c1ccc(NC(=O)C(=O)c2cccn2C)cc1	84	i	i	8.4	i	i
CCOc1ccc(NC(=O)c2ccccc2OCC(=O)c2ccccc2)cc1	61	i	i	i	i	i
COC(=O)c1cn(NC(=O)c2cc([N+](=O)[O-])ccc2F)c(=O)c2ccccc12	i	139	i	i	i	i
COc1ccc(OC)c2c1sc(=NC(=O)c1ccco1)n2C	i	i	i	i	nt	i
CC(C(=O)c1ccccc1)n1cnc2ccccc2c1=O (centres undefined)	i	i	i	i	nt	i
CC(C)(C)NC(=O)COC(=O)c1ccccc1OCC(=O)Nc1ccc(Br)cc1	64	i	i	i	i	i
Cc1nn(Cc2ccccc2)c(Cl)c1C(=O)NCc1ccc(C)n1C	i	i	i	i	i	i
COC(=O)c1nn(-c2ccc3c(c2)CCN3C(C)=O)cc1O	94	i	i	i	nt	i
SMILES	FLuc inh counter	STAT1 activator	FLuc act counter	NF-kB neuron act	Pf gametocyte	APP 5'UTR act
Cc1ccc(NC(=O)CCn2cc(C(F)(F)F)ccc2=O)cc1	nt	nt	nt	nt	i	nt
Cc1cc(C)nc(NC(=O)/C=C/c2ccc3c(c2)OCO3)c1	71	135	i	3.3	i	i
Cc1cc(C)n(CCOc2ccc(Br)cc2)n1	nt	nt	nt	nt	i	nt
O=C(CSc1ccc2ccccc2n1)c1ccc2c(c1)OCO2	i	134	i	i	i	i
N#CC1=C(N)SC(N)=C(C#N)C1c1ccnc2ccccc12	i	i	i	i	i	i
Cc1nc(NC(=O)CSc2nc3cccnc3n2Cc2ccccc2)sc1C	i	i	i	i	nt	i
O=S1(=O)CCOC[C@H](CC2CCCCC2)N1Cc1ccccc1Br	nt	nt	nt	nt	i	nt
O=C(N/N=C/c1c[nH]c2ccccc12)c1cc(-c2ccc3ccccc3c2)n[nH]1	i	140	i	i	i	i
O=C(/C=C/c1ccc(Cl)c(Cl)c1)NC1=NCCS1	i	134	i	i	i	i
O=C(Cn1nc(C(F)F)cc1C(F)F)NNC(=S)Nc1ccc([N+](=O)[O-])cc1	i	i	i	i	i	i
COc1ccc(C2=NN(C)C(=NCc3ccccc3)SC2)cc1	i	i	i	i	nt	i
Cc1ccccc1-c1nc2ccccc2[nH]1	i	133	i	i	nt	i
O=c1c2sc(-c3ccccc3)cc2nc2n1CCC2	55	i	i	3.9	nt	i
CCn1cc(Br)c(C(=O)Nc2cccc(Cl)c2)n1	i	i	i	i	nt	i
Cc1ccc(-c2cc(-c3ccccc3C)[nH]n2)c(O)c1	i	i	i	6.3	i	i
CCN1C(=O)S/C(=C\c2ccc(N3CCOCC3)cc2C)C1=O	i	144	i	i	i	i
CC1=CC2CC1C1C(=O)N(c3ccc(S(=O)(=O)Nc4nc(C)cc(C)n4)cc3)C(=O)C21 (centres undefined)	i	i	i	i	i	i
O=C(NCCCc1ccccc1)c1cnc2n(c1=O)CCS2	i	139	i	i	i	i
Cc1ccc(O)c(N=Cc2sc3ccccc3c2Cl)c1	i	i	i	i	i	i
Cc1[nH]n(-c2ccc([N+](=O)[O-])cc2)c(=O)c1C=NCC1CCCO1 (centres undefined)	i	135	i	i	i	i
c1ccc(OCCSc2nnnn2C2CCCCC2)cc1	i	132.9	i	nt	i	142.5
C[C@H]1COC(=O)[C@H](CC(=O)OC(C)(C)C)C/C=C\C[C@@H](CC(=O)NCCO)C(=O)N1	nt	nt	nt	nt	i	nt
Cc1cccc2sc(NC(=O)c3cc(S(=O)(=O)N(C)C)ccc3N3CCCC3)nc12	i	i	i	i	nt	i
COc1ccc(-c2cc(C(=O)c3c(N)n(C)c(=O)n(C)c3=O)c3ccccc3n2)cc1OC	62	i	i	i	i	i
Cc1cc(C)nc(N/N=C/c2ccccc2)n1	i	i	i	i	nt	i
SMILES	FLuc inh counter	STAT1 activator	FLuc act counter	NF-kB neuron act	Pf gametocyte	APP 5'UTR act
COc1ccc2c(c1)NC(c1cc(Cl)cc(Cl)c1O)c1cccn1-2 (centres undefined)	i	i	i	3.7	i	i
Cc1ccc(CC2CC(=O)N(Cc3ccco3)C2=O)cc1 (centres undefined)	i	142	i	4.3	nt	i
CCOC(=O)c1nn(-c2ccc(C)c(C)c2)cc1O	50	i	i	i	i	i
O=C(NCCc1cccs1)c1cccs1	i	134	i	i	i	i
Cc1ccc(-c2c(C)sc(=NC(=O)c3ccco3)n2C)cc1	86	129	i	i	nt	i
CS(=O)c1ccccc1-c1nc(-c2ccc([N+](=O)[O-])cc2)no1 (centres undefined)	nt	nt	nt	nt	i	nt
COc1ccc(/C=N/NC(=S)Nc2ccccc2)cc1	i	133	i	i	i	i
COc1ccc(-c2noc(-c3ccccc3-c3ccccc3)n2)cc1	i	i	i	i	i	i
Cc1ccc(NC(=O)/C=C/c2ccc(Cl)cc2)nc1	i	137	i	i	i	i
Cc1[nH]c(C)c2c(=O)[nH]ncc12	nt	nt	nt	nt	i	nt
COc1ccc(-c2c(-c3cc(OC)cc(OC)c3)n(C)c3ccc(Br)cc23)cc1	nt	nt	nt	nt	i	nt
O=C(Nc1ccc2oc(-c3ccccc3F)nc2c1)c1ncn[nH]1	53	136	i	5.3	nt	138
N=C(c1ccc([N+](=O)[O-])cc1)N1CCCCCC1	i	i	i	i	nt	i
CC1(C)CN(c2ccc(CC#N)cc2)C1=O	i	i	i	i	i	i
Cc1ccc(O)c(-c2cc(-c3ccccc3F)[nH]n2)c1	i	i	i	4.3	nt	i
COc1cccc(-c2nc(-c3ccc(NC(=O)c4cccnc4)cc3)no2)c1	i	i	i	i	i	i

Screens from PubChem.
